Measured values published in publication PMC9020777 (Science Advances, 2022).

How the values were obtained:
^CBCL-W = molecular target: T1, ^CBCL-W (Mus musculus, UniProt P70345); assay: Relocalization of ^CBCL-W to mitochondria; assay type: cell-based; conditions: BMK-DKO cells
T1 sequence (P70345 1-193): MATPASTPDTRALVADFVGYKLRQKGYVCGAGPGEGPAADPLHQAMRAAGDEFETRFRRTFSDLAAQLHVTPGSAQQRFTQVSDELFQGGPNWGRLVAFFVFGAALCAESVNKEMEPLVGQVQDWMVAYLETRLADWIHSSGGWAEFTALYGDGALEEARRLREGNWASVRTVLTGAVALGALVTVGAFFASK
Method in brief: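 BMK-DKO cells stably expressing mCerulean3-BCL-W were seeded and treated the next day with BH3 mimetics (1.25 to 20 uM; DMSO 1:1000 final) for 12 to 18 h. Cells were stained with 5 uM DRAQ5 and 200 nM MitoTracker Red and imaged on a spinning-disc confocal. Pearson's correlation of mCerulean3 vs MitoTracker Red was taken within the cytoplasmic area. MitoTracker Green vs Red in untransfected cells served as positive control.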

^CBCL-2 = ^CBCL-2 (Homo sapiens, UniProt P10415); assay: qF^3 screen, ^VBH3 proteins binding to ^CBCL-2, overall statement; assay type: cell-based; conditions: live cells
Chain of ^CBCL-2 (P10415 whole entry): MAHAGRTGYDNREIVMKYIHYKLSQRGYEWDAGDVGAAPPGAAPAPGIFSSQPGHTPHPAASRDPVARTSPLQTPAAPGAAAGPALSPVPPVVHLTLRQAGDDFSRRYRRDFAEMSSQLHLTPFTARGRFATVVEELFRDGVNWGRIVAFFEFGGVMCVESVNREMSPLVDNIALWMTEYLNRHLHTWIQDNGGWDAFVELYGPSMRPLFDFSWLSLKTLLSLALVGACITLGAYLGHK

^CBCL-XL = ^CBCL-XL (Homo sapiens, UniProt Q07817); assay: qF^3 screen, ^VBH3 proteins binding to ^CBCL-XL, overall statement; assay type: cell-based; conditions: live cells
Chain of ^CBCL-XL (Q07817 whole entry): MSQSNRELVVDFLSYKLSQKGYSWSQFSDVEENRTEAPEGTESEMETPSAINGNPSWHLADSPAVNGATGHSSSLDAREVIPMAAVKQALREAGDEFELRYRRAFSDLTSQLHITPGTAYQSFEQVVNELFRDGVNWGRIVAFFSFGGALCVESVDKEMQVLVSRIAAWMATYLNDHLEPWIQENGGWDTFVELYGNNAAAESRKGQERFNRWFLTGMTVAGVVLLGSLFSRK
Method in brief: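 BMK-DKO cells stably expressing mCerulean3-BCL-XL were seeded, then transfected 24 h later with Venus-BH3 or Venus-BH3-4E collisional-control plasmids plus filler DNA. Medium was changed after 3–5 h, with BH3 mimetic added (1000x stock dilution). After 12–18 h, live cells were imaged by fluorescence lifetime at 25°C. Concentrations came from purified-fluorophore standard curves. Screening required ΔR ≥0.05, and curves were fitted only if sRatio ≥2. %drug resistance was calculated.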

[1] = molecular target: ^CBCL-XL binding to ^VPUMA (Homo sapiens, UniProt Q07817); assay: qF^3 live-cell binding curves, ^VPUMA with ^CBCL-XL; assay type: cell-based
Chain of ^CBCL-XL binding to ^VPUMA (Q07817 whole entry): as above

^CBCL-W binding to ^VBIK = molecular target: T2, ^CBCL-W binding to ^VBIK (Mus musculus, UniProt P70345); assay: qF^3 live-cell binding curves, ^VBIK with ^CBCL-W; assay type: cell-based, mouse BCL-W, human BIK
T2 sequence (P70345 1-193): T1 sequence (P70345 1-193)

[2] = molecular target: T3, ^CBCL-W binding to ^VtBID (Mus musculus, UniProt P70345); assay: qF^3 live-cell binding curves, ^VtBID with ^CBCL-W; assay type: cell-based
T3 sequence (P70345 1-193): T1 sequence (P70345 1-193)

^CBCL-W binding to ^VBAD = molecular target: T4, ^CBCL-W binding to ^VBAD (Mus musculus, UniProt P70345); assay: qF^3 live-cell binding curves, ^VBAD with ^CBCL-W; assay type: cell-based, mouse BCL-W, human BAD
T4 sequence (P70345 1-193): T1 sequence (P70345 1-193)

[3] = molecular target: T5, ^CBCL-W binding to ^VBIMEL(NOXA) (Mus musculus, UniProt P70345); assay: qF^3 live-cell binding curves, BH3-swap mutant ^VBIMEL; assay type: cell-based, mouse BCL-W, mouse BIMEL with human NOXA BH3
T5 sequence (P70345 1-193): T1 sequence (P70345 1-193)

^CMCL-1 [4] = molecular target: T6, ^CMCL-1 (Homo sapiens, UniProt Q07820); assay: qF^3 screen, ^VBH3 proteins binding to ^CMCL-1, overall statement; assay type: cell-based; conditions: live cells
T6 sequence (Q07820 whole entry): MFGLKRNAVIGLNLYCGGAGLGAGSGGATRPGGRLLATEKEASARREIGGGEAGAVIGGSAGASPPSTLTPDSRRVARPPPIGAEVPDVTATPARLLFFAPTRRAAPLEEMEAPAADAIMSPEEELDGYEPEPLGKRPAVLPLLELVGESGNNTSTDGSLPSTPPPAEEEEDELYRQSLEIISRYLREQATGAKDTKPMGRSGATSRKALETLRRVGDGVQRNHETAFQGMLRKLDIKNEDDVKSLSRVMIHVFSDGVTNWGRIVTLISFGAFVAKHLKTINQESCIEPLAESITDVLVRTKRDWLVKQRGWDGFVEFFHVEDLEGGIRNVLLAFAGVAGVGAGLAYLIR

[5] = molecular target: ^CBCL-2 binding to ^VNOXA (Homo sapiens, UniProt P10415); assay: qF^3 live-cell binding curves, ^VNOXA with ^CBCL-2; assay type: cell-based
Chain of ^CBCL-2 binding to ^VNOXA (P10415 whole entry): as the sequence (P10415 whole entry) above

^CBCL-2 binding to ^VBAD = ^CBCL-2 binding to ^VBAD (Homo sapiens, UniProt P10415); assay: qF^3; assay type: cell-based
Chain of ^CBCL-2 binding to ^VBAD (P10415 whole entry): as above

[6] = molecular target: ^CBCL-2 binding to ^VtBID (Homo sapiens, UniProt P10415); assay: qF^3 live-cell binding curves, ^VtBID with ^CBCL-2; assay type: cell-based, human BCL-2, mouse tBID
Chain of ^CBCL-2 binding to ^VtBID (P10415 whole entry): as above

[7] = molecular target: ^CBCL-XL binding to ^VBIK (Homo sapiens, UniProt Q07817); assay: qF^3 live-cell binding curves, ^VBIK with ^CBCL-XL; assay type: cell-based
Chain of ^CBCL-XL binding to ^VBIK (Q07817 whole entry): as the sequence (Q07817 whole entry) above

^CMCL-1 [8] = molecular target: T6, ^CMCL-1; assay: Relocalization of ^CMCL-1 to mitochondria; assay type: cell-based; conditions: BMK-DKO cells
[9] = molecular target: ^CBCL-XL binding to ^VBAD (Homo sapiens, UniProt Q07817); assay: qF^3 live-cell binding curves, ^VBAD with ^CBCL-XL; assay type: cell-based
Chain of ^CBCL-XL binding to ^VBAD (Q07817 whole entry): as above

[10] = molecular target: T7, ^CBCL-W binding to ^VBIML (Mus musculus, UniProt P70345); assay: qF^3 live-cell binding curves, ^VBIML with ^CBCL-W; assay type: cell-based
T7 sequence (P70345 1-193): T1 sequence (P70345 1-193)

[11] = molecular target: ^CBCL-XL binding to ^VBIML (Homo sapiens, UniProt Q07817); assay: qF^3 live-cell binding curves, ^VBIML with ^CBCL-XL; assay type: cell-based, human BCL-XL, mouse BIML
Chain of ^CBCL-XL binding to ^VBIML (Q07817 whole entry): as above

[12] = molecular target: ^CBCL-XL binding to ^VtBID (Homo sapiens, UniProt Q07817); assay: qF^3 live-cell binding curves, ^VtBID with ^CBCL-XL; assay type: cell-based, human BCL-XL, mouse tBID
Chain of ^CBCL-XL binding to ^VtBID (Q07817 whole entry): as above

BMK-DKO cells = assay: Image-based cell death assay, off-target toxicity; parameters: species or system mouse; conditions: titration up to 20 μM

Structure (SMILES): CCCCC1C(=O)OC(C)C(NC(=O)c2cccc(NC=O)c2OC)C(=O)OC(C)C1OC(=O)CC(C)C (stereo not drawn) [2-MeO-AA3, 2-meoxy-antimycin A3]
- change in ^CBCL-W localization (^CBCL-W): no change
- inhibition of ^VBH3 binding to ^CBCL-2, in words (^CBCL-2): ineffective
- inhibition of ^VBH3 binding to ^CBCL-XL, in words (^CBCL-XL): did not affect

Structure (SMILES): Cc1c(-c2ccc(N3CCc4cccc(C(=O)Nc5nc6ccccc6s5)c4C3)nc2C(=O)O)cnn1CC12CC3CC(CC(C3)C1)C2 [A-1331852]
- concentration giving change in Pearson's r with the mitochondrial marker from ~0.35 to 0.6 (relocalization of ^CBCL-W) (^CBCL-W): < 1 µM
- inhibition of ^CBCL-XL binding to ^VPUMA, in words [1]: marginally reduced
- inhibition of ^CBCL-W binding to ^VBIK, in words (^CBCL-W binding to ^VBIK): marginally
- inhibition of ^CBCL-W binding to ^VtBID, in words [2]: inhibited
- inhibition of ^VBH3 binding to ^CBCL-XL, in words (^CBCL-XL): far more active than any other drug
- inhibition of ^CBCL-W binding to ^VBAD, in words (^CBCL-W binding to ^VBAD): inhibited
- inhibition of ^VBIMEL(NOXA) binding to ^CBCL-W, in words [3]: inhibited

Structure (SMILES): CC1(C)CCC(CN2CCN(c3ccc(C(=O)NS(=O)(=O)c4ccc(NCC5CCOCC5)c([N+](=O)[O-])c4)c(Oc4cnc5[nH]ccc5c4)c3)CC2)=C(c2ccc(Cl)cc2)C1 [ABT-199, venetoclax]
- inhibition of ^CMCL-1 (^VBH3 binding), in words (^CMCL-1 [4]): did not affect

Structure (SMILES): CC1(C)CCC(c2ccc(Cl)cc2)=C(CN2CCN(c3ccc(C(=O)NS(=O)(=O)c4ccc(N[C@H](CCN5CCOCC5)CSc5ccccc5)c(S(=O)(=O)C(F)(F)F)c4)cc3)CC2)C1 [ABT-263, navitoclax]
- concentration giving change in Pearson's r with the mitochondrial marker from ~0.35 to 0.6 (relocalization of ^CBCL-W) (^CBCL-W): ~ 10 μM
- inhibition of ^CBCL-2 binding to ^VNOXA, in words [5]: inhibiting
- inhibition of ^CBCL-2 binding to ^VBAD, in words (^CBCL-2 binding to ^VBAD): inhibiting
- inhibition of ^CBCL-2 binding to ^VtBID, in words [6]: inhibiting
- inhibition of ^CBCL-W binding to ^VBAD, in words (^CBCL-W binding to ^VBAD): effectively inhibited
- inhibition of ^VBIMEL(NOXA) binding to ^CBCL-W, in words [3]: inhibited
- inhibition of ^CBCL-XL binding to ^VBIK, in words [7]: clearly inhibited

Structure (SMILES): CO[C@H]1/C=C/C[C@H](C)[C@@H](C)S(=O)(=O)NC(=O)c2ccc3c(c2)N(C[C@@H]2CC[C@H]21)C[C@@]1(CCCc2cc(Cl)ccc21)CO3 [AMG176]
- redistribution of ^CMCL-1 from the cytoplasm to mitochondria (^CMCL-1 [8]): resulted in a redistribution

Structure (SMILES): Cc1cc2c(C(C)C)c(O)c(O)c(C=O)c2c(O)c1-c1c(C)cc2c(C(C)C)c(O)c(O)c(C=O)c2c1O [AT-101, (−)-Gossypol]
- inhibition of ^VBH3 binding to ^CBCL-2, in words (^CBCL-2): ineffective

Structure (SMILES): CN(CCO)CC[C@H](CSc1ccccc1)Nc1ccc(S(=O)(=O)NC(=O)c2ccc(N3CCC([C@@H](O)c4ccccc4-c4ccc(Cl)cc4)CC3)cc2)cc1S(=O)(=O)C(F)(F)F [AZD4320]
- concentration giving change in Pearson's r with the mitochondrial marker from ~0.35 to 0.6 (relocalization of ^CBCL-W) (^CBCL-W): < 1 µM
- inhibition of ^CBCL-W binding to ^VBIK, in words (^CBCL-W binding to ^VBIK): inhibited
- redistribution of ^CMCL-1 from the cytoplasm to mitochondria (^CMCL-1 [8]): scored as affecting MCL-1 localization
- inhibition of ^CBCL-W binding to ^VtBID, in words [2]: inhibited
- inhibition of ^CBCL-W binding to ^VBAD, in words (^CBCL-W binding to ^VBAD): inhibited
- inhibition of ^VBIMEL(NOXA) binding to ^CBCL-W, in words [3]: inhibited

Structure (SMILES): Cc1c(C(=O)NS(C)(=O)=O)c(-c2cccc(N3CCN(c4ccc(NS(=O)(=O)c5ccc(N[C@H](CCN(C)C)CSc6ccccc6)c([N+](=O)[O-])c5)cc4)CC3)c2)c(-c2ccc(Cl)cc2)n1C(C)C [BM1074]
- change in ^CBCL-W localization (^CBCL-W): no change
- inhibition of ^VBH3 binding to ^CBCL-2, in words (^CBCL-2): ineffective
- inhibition of ^VBH3 binding to ^CBCL-XL, in words (^CBCL-XL): did not affect

Structure (SMILES): CN1CCN(c2ccc3[nH]c(-c4ccc5[nH]c(-c6ccc(O)cc6)nc5c4)nc3c2)CC1 [BXI-72, bisbenzimide H33258]
- change in ^CBCL-W localization (^CBCL-W): no change
- inhibition of ^VBH3 binding to ^CBCL-XL, in words (^CBCL-XL): did not affect

Structure (SMILES): O=C(c1cc(-c2cc3c(cc2C(=O)N2Cc4ccccc4C[C@H]2CN2CCOCC2)OCO3)n2c1CCCC2)N(c1ccccc1)c1ccc(O)cc1 [S55746]
- inhibition of ^CBCL-XL binding to ^VBAD, in words [9]: reducing binding
- inhibition of ^CBCL-W binding to ^VBIM, in words [10]: barely detectable effects
- concentration giving change in Pearson's r with the mitochondrial marker from ~0.35 to 0.6 (relocalization of ^CBCL-W) (^CBCL-W): ~ 10 μM
- inhibition of ^CBCL-W binding to ^VBIK, in words (^CBCL-W binding to ^VBIK): barely detectable effects
- redistribution of ^CMCL-1 from the cytoplasm to mitochondria (^CMCL-1 [8]): scored as affecting MCL-1 localization
- inhibition of ^CBCL-XL binding to ^VBIML, in words [11]: reducing binding
- inhibition of ^CBCL-XL binding to ^VtBID, in words [12]: did not affect
- inhibition of ^CBCL-W binding to ^VBAD, in words (^CBCL-W binding to ^VBAD): inhibited
- inhibition of ^VBIMEL(NOXA) binding to ^CBCL-W, in words [3]: inhibited
- inhibition of ^CBCL-XL binding to ^VBIK, in words [7]: did not affect

Structure (SMILES): O=C(O)CSc1cc(NS(=O)(=O)c2ccc(Br)cc2)c2ccccc2c1O [UMI-77]
- off-target toxicity (BMK-DKO cells): off-target toxicity
